The nature of data set [1]: Cmax in male albino Wistar rat plasma at 0.018 mg/kg, iv measured upto 1440 mins by HPLC-MS analysis. Type of data set: ADME, organism-based. Put shortly: (§1)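 Single tail-vein injection into male wild-type rats, 0.1 mL per 100 g body weight. Solutions were 20 or 25 μM in saline with 3% DMSO, giving 0.013 or 0.018 mg/kg. Rats were exsanguinated at 5–1440 min (9 time-points, 3 per point). Plasma and brain levels were measured by HPLC-MS. Parameters came from non-compartmental analysis; values are mean ± SE of three.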

Data set [2] can be described thus: AUC (0 to 1440 mins) in male albino Wistar rat brain at 60 mg/kg, po measured upto 1440 mins by HPLC-MS analysis. The class given is ADME, organism-based. The settings on record: in vivo, 24 h. Put shortly:
(§2)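 Oral gavage via blunt needle into the stomach of male wild-type rats. Dose was 60 mg/kg from a 16 mM solution in 10% NMP, 25% Kolliphor EL and 65% saline. Rats were sacrificed at 15 time-points from 5 to 1440 min, 3 per point. Plasma and brain were analysed by HPLC-MS with non-compartmental analysis; values are mean ± SE of three.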

The target of data set [3] is T1, 3-hydroxyacyl-CoA dehydrogenase type-2 (Homo sapiens) (UniProt Q99714).
T1 sequence (whole entry): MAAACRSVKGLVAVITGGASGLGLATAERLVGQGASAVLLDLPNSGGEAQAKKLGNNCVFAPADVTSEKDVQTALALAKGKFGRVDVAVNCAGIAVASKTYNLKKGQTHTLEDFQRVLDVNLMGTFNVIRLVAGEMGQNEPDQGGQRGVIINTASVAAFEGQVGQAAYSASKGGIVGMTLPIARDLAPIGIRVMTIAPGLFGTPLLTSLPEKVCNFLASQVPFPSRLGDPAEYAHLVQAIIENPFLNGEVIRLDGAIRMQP
Nature of the data set: Binding affinity to 17beta-HSD10 (unknown origin) assessed as increase in denaturation temperature by differential scanning fluorimetry (DSF) assay. The settings on record: dose 25-50 µM. In outline: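 Thermal shift assay with 1.43 μM 17β-HSD10 in 100 mM potassium phosphate pH 8.0 with SYPRO Orange (1:1000). Compounds were tested at 25 and 50 μmol/L. Fluorescence (Ex/Em 490/575) was recorded over 25–90 °C at 1 °C/min and Tm taken from melting curves. Triplicate; mean ± SD.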
Background: Differential scanning fluorimetry follows unfolding on heating by fluorescence.

Data set [4] in a line: Cmax in male albino Wistar rat plasma at 60 mg/kg, po measured upto 1440 mins by HPLC-MS analysis. Type of data set: ADME, organism-based. In outline:
as §2

The nature of data set [5]: Permeability coefficient in male albino Wistar rat assessed as ratio of brain AUC to plasma AUC at 0.018 mg/kg, iv measured upto 1440 mins by HPLC-MS analysis. The class given is ADME, organism-based. In outline:
as §1

Data set [6] can be described thus: Cmax in male albino Wistar rat brain at 60 mg/kg, po measured upto 1440 mins by HPLC-MS analysis. The class given is ADME, organism-based. Put shortly:
as §2

Data set [7] in a line: MRT in male albino Wistar rat plasma at 0.018 mg/kg, iv measured upto 1440 mins by HPLC-MS analysis. Type of data set: ADME, organism-based. In outline:
as §1

Data set [8] is described as follows: Apparent volume of distribution in male albino Wistar rat plasma at 0.018 mg/kg, iv measured upto 1440 mins by HPLC-MS analysis. The settings on record: read-out: Vz. The class given is ADME, organism-based. In outline: as §1
The nature of data set [9]: Tmax in male albino Wistar rat plasma at 0.018 mg/kg, iv measured upto 1440 mins by HPLC-MS analysis. The class given is ADME, organism-based. In outline: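 Single tail-vein injection in male wild-type rats of a 25 μM dosing solution in saline with 3% DMSO, given at 0.1 mL per 100 g body weight. Three animals were killed at each of 5, 15, 30, 60, 90, 180, 240, 360 and 1440 min and exsanguinated. Plasma levels were measured by HPLC-MS. Parameters came from non-compartmental analysis, reported as mean ± SE of three.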

Data set [10] in a line: Half life in male albino Wistar rat plasma at 0.018 mg/kg, iv measured upto 1440 mins by HPLC-MS analysis. Type of data set: ADME, organism-based. In outline: as §1
The nature of data set [11]: Tmax in male albino Wistar rat brain at 60 mg/kg, po measured upto 1440 mins by HPLC-MS analysis. Type of data set: ADME, organism-based. In outline: as §2
The nature of data set [12]: Tmax in male albino Wistar rat brain at 0.018 mg/kg, iv measured upto 1440 mins by HPLC-MS analysis. The class given is ADME, organism-based. In outline: as §1
Data set [13] in a line: Permeability coefficient in male albino Wistar rat assessed as ratio of brain AUC to plasma AUC at 60 mg/kg, po measured upto 1440 mins by HPLC-MS analysis. The class given is ADME, organism-based. In outline:
as §2

Data set [14] concerns SH-SY5Y. The experiment in a line: Reduction in glutathione level in human SH-SY5Y cells at 100 uM measured after 24 hrs by monochlorobimane assay. Type of data set: functional, cell-based. In outline:
(§3)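 SH-SY5Y cells (passages 14–18) in DMEM/F12 with 15% FBS were exposed to compound (0.1–100 μM) for 4 or 24 h. Monochlorobimane was then added to a final 40 μmol/L, and fluorescence (394/490 nm) was followed for 10 min. GSH is the slope as % of control, mean ± SD, triplicate of ≥3 experiments.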

Data set [15] can be described thus: Permeability coefficient in male albino Wistar rat assessed as ratio of brain AUC to plasma AUC at 0.013 mg/kg, iv measured upto 1440 mins by HPLC-MS analysis. The class given is ADME, organism-based. Put shortly: as §1
The nature of data set [16]: Cmax in male albino Wistar rat brain at 0.013 mg/kg, iv measured upto 1440 mins by HPLC-MS analysis. Type of data set: ADME, organism-based. Put shortly:
as §1

The nature of data set [17]: Half life in male albino Wistar rat plasma at 0.013 mg/kg, iv measured upto 1440 mins by HPLC-MS analysis. The class given is ADME, organism-based. Put shortly:
as §1

Data set [18] in a line: Tmax in male albino Wistar rat plasma at 0.013 mg/kg, iv measured upto 1440 mins by HPLC-MS analysis. The class given is ADME, organism-based. Put shortly:
as §1

Data set [19] is described as follows: MRT in male albino Wistar rat plasma at 0.013 mg/kg, iv measured upto 1440 mins by HPLC-MS analysis. The class given is ADME, organism-based. In outline:
as §1

The nature of data set [20]: Apparent volume of distribution in male albino Wistar rat plasma at 0.013 mg/kg, iv measured upto 1440 mins by HPLC-MS analysis. The class given is ADME, organism-based. To be noted: read-out: Vz. Put shortly:
as §1

Data set [21] is described as follows: AUC (0 to 1440 mins) in male albino Wistar rat plasma at 0.013 mg/kg, iv measured upto 1440 mins by HPLC-MS analysis. Type of data set: ADME, organism-based. The settings on record: in vivo, 24 h. Put shortly: as §1
A short description of data set [22]: Cmax in male albino Wistar rat plasma at 0.013 mg/kg, iv measured upto 1440 mins by HPLC-MS analysis. The class given is ADME, organism-based. Put shortly: as §1
The test system of data set [23] is SH-SY5Y. Nature of the data set: Reduction in dehydrogenase activity in human SH-SY5Y cells at 100 uM measured after 4 to 24 hrs by […] assay. The class given is functional, cell-based. The settings on record: time 4-24 hrs. In outline:
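SH-SY5Y cells (passages 14–18) in DMEM/F12 with 15% FBS were exposed to compound (0.1–100 μM) for 4 and 24 h. WST-1 reagent was added and the absorbance change at 440 nm was read over 0–1 h. Results are % of control cells, mean ± SD, triplicate of ≥3 experiments.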

The nature of data set [24]: Tmax in male albino Wistar rat brain at 0.013 mg/kg, iv measured upto 1440 mins by HPLC-MS analysis. Type of data set: ADME, organism-based. In outline:
as §1

Data set [25] concerns SH-SY5Y. Nature of the data set: Reduction in glutathione level in human SH-SY5Y cells at 100 uM measured after 4 hrs by monochlorobimane assay. The class given is functional, cell-based. Put shortly: as §3
Data set [26] can be described thus: AUC (0 to 1440 mins) in male albino Wistar rat brain at 0.013 mg/kg, iv measured upto 1440 mins by HPLC-MS analysis. Type of data set: ADME, organism-based. To be noted: in vivo, 24 h. Put shortly: as §1

The source made the active and inactive calls. No cut-off for these calls is given here.

As usually defined, the Cmax is the highest concentration seen after dosing. The Kp is the ratio of the level in a tissue or fluid to that in plasma or blood. The term MRT denotes the average time that molecules of a dose stay in the body. As a reminder, the Tmax is the time from dosing to the highest level. Broadly, the half-life is how long it takes for the measured level to halve. A lower half-life goes with fast loss. Take `O=C(Nc1ccc(O)c(Cl)c1)Nc1nc2ccc(C(=O)O)cc2s1`: the highest concentration (Cmax) came to 1.54 nM in data set [1], 6.85 nM in data set [4] and 0.154 nM in data set [6]. This compound displayed an AUC in data set [2] of 20135 pmol·min. Besides, the Activity result in data set [3] was “Dose-Dependent Effect”. Further, the partition ratio (Kp) at 24 h was determined as 0.002 in data set [5] and 0.095 in data set [13]. Further, the mean residence time MRT in [7] was 15.7 min. Also, the Vd in [8] turned out to be 135 L/kg. Besides, the time of peak concentration (Tmax) is 5 min in data set [9], 40 min in [11] and 90 min in data set [12]. In [10], this compound displayed a half-life of 29.4 min.
On to `CC(=O)Nc1ccc2nc(NC(=O)Nc3ccc(O)c(Cl)c3)sc2c1`, for which the AUC in data set [2] turned out to be 15749 pmol·min; in [21] it was 5832 pmol·min; in data set [26] it was 3299 pmol·min. Moreover, the inhibition result in the data set with SH-SY5Y [14] is “inactive”. The Activity entry in data set [3] is “Dose-Dependent Effect”. The concentration ratio (Kp) at 24 h in [15] turned out to be 0.566; in data set [13], 0.011. In addition, the maximum concentration (Cmax) was determined as 0.0126 nM in data set [16], 13.5 nM in data set [4], 0.206 nM in data set [6] and 0.389 nM in data set [22]. In addition, in [17], the half-life was 15.8 min. The Tmax in data set [18] is 5 min; in data set [11], 35 min; in data set [24], 956 min. In data set [19], this compound had a mean residence time MRT of 24.5 min. Also, the Vd in [20] was found to be 147 L/kg. In addition, the inhibition result in the data set with SH-SY5Y [23] and in the data set on SH-SY5Y [25] was “Active” in each case.

Values taken from ChEMBL document CHEMBL5620402, “Development of submicromolar 17β-HSD10 inhibitors and their in vitro and in vivo evaluation” (Eur J Med Chem, 2023).
